INS-1E GSIS act – GLuc luminescence reporter in INS-1E cells, primary screen for activators of glucose-dependent secretion of insulin. INS-1E GLuc reporter insulin secretion, 2-3 h. activation, % at 16.6 µM. actives 0.61% (n = 370,000);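 active means lowest replicate activation of at least 40%, so every replicate reaches that level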;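 further: 0% = median of neutral control wells and 100% = median of IBMX positive control wells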
rRNA inh HTS – inhibitors of bacterial rRNA selective over humanized ribosomes | actives 1.6% (n = 350,000) | AID 720706 | E. coli WT GFP vs humanized-ribosome RFP mutants, fluorescence, 24 h; active compounds read low; DMSO median 0, no signal -100 | GFP signal change (wild-type ribosome), % (test concentration not listed);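 active means significant combined selectivity score with lowered wild-type GFP, culture density cut under 30%, mutant RFP and density less affected; inactive means any of these conditions unmet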
E-sel inducer – induces E-selectin expression in human endothelial cells; HUVEC E-selectin immunofluorescence imaging; normalized: neutral wells 0, TNF-alpha wells 100; activation, % at 7.58 µM; actives 0.37% (n = 260,000); AID 686992;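 active means mean E-selectin-positive cell signal at least 10% of the positive control, reached in at least 60% of replicates, without over 20% cell loss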
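Assay system: HUVEC, human umbilical vein endothelial cells / Amount: 3,000 HUVEC/well / Controls: TNF-alpha positive control, DMSO neutral control / Compound dosing: single concentration / Medium: EGM-2 over gelatin coat / Evaluation: percent E-selectin-positive cells / Signal: immunofluorescence imaging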
RAD54 branch – inhibitors of human RAD54 branch migration; Q92698; RAD54 Holliday junction branch migration, FAM/BHQ fluorescence; inhibition, % at 10.4 µM; actives 0.14% (n = 360,000); AID 602329;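 active means mean normalized replicate activity at least 40 and at least half of replicates scoring 40 or more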;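 further: 0% = median of neutral control wells and 100% = median of positive control wells; inhibitors cause a drop in the FAM fluorescence signal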
RAD52 anneal inh – inhibitors of human RAD52 DNA annealing; AID 651710; inhibition, % at 18.7 µM; recombinant RAD52 DNA annealing, FRET fluorescence; actives 0.46% (n = 360,000);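 active means every replicate showing at least 50% inhibition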
MLL AF4-AF9 inh – MLL-AF4/AF9 protein interaction inhibition. inhibition, % at 10 µM. AlphaScreen, biotin-AF4 peptide binding to FLAG-AF9. actives 0.47% (n = 350,000);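 active means every replicate reaching a set inhibition limit, whatever the replicate mean, cut at about 25% in these data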;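 further: 0% = plate neutral control median and 100% = total signal loss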
Target sequence (P42568 whole entry, looked up): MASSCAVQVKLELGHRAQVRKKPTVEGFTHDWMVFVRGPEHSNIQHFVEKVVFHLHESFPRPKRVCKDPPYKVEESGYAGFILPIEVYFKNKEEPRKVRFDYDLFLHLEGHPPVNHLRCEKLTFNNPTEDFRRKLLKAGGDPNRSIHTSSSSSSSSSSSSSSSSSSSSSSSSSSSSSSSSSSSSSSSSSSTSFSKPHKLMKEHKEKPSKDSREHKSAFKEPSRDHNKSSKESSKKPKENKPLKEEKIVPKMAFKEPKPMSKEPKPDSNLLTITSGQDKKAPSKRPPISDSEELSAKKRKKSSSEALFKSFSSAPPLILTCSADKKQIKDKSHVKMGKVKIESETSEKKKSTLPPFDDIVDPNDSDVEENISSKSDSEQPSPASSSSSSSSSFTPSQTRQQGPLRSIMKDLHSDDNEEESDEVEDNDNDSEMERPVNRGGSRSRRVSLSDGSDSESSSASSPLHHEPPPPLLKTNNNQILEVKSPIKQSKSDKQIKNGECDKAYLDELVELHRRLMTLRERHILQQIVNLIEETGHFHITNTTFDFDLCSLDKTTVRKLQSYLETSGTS
Active calls of the source: *; u = inconclusive; x = no result shown. This is a sample that favours compounds with a hit; in the whole collection about 2.6% have one here.

SMILES	INS-1E GSIS act	rRNA inh HTS	E-sel inducer	RAD54 branch	RAD52 anneal inh	MLL AF4-AF9 inh
CCc1ccc2c(c1)cc(CN(Cc1ccco1)C(C)=O)c1nnnn12	52*	16	x	x	-16	3
CNS(=O)(=O)c1cc(NC(=O)c2cnc(SC)n2-c2ccccc2)ccc1C	-14	-21*	0	9	-11	-4
Cc1c(O)ccc2c(CN3CCN(Cc4ccccc4)CC3)cc(=O)oc12	18	-1	0	4	-23	1
C[C@@H]1CCCCO[C@H](CN(C)Cc2ccc3c(c2)OCO3)[C@H](C)CN([C@@H](C)CO)C(=O)c2cc(NC(=O)Cc3ccccc3)ccc2O1	-16	0	0	1	x	x
CC(C)(C)c1nc2ccccc2c2nnc(SCC(=O)Nc3nc4ccccc4s3)n12	23	5	x	10	-11	x
O=C(C[C@@H]1CC[C@H]2[C@@H](COC[C@H](O)CN2Cc2cc(F)ccc2F)O1)N[C@H]1CCN(Cc2ccccc2)C1	-4	3	0	9	7	7
C[C@@H]1CN([C@@H](C)CO)C(=O)Cc2cc(NC(=O)c3ccncc3)ccc2O[C@@H]1CN(C)S(=O)(=O)c1ccc(F)cc1	13	-1	0	-2	-2	0
CC(C)Oc1cccc(C(=O)NC(=S)Nc2ccc(N3CCN(C)CC3)cc2)c1	4	-18*	x	3	38	6
CCOc1cc(N2CCOCC2)c(OCC)cc1NC(=O)c1ccccc1C	-18	20	2	x	-36	7
O=C(c1ccccc1)c1ccncc1	x	x	x	-10	x	x
CCC(C)(C)c1ccc(OCCCC[n+]2ccccc2)c(C(C)(C)CC)c1	-22	1	x	x	39	30*
COc1ccc(S(=O)(=O)N2CCCCN3[C@@H](CO)[C@H](c4ccc(C#CC(C)C)cc4)[C@@H]3C2)cc1	-21	-46*	0	0	36	3
COc1ccc(CN(C)C[C@@H]2Oc3c(NC(=O)Nc4ccc(F)cc4)cccc3C(=O)N([C@@H](C)CO)C[C@H]2C)cc1	-30	-4	261*	-9	9	3
Nc1nonc1-n1nnc(C(=O)N/N=C/c2ccc(O)cc2)c1COc1ccc(F)cc1	7	-24*	0	-4	-11	-3
Cc1[nH]c(=O)c(C(=O)/C=C/c2ccccc2F)c2c1CCCC2	-18	-18*	x	-1	-14	-4
Oc1cccc(/C=N/N(Cc2ccccc2)c2ccccc2)c1	9	-42*	0	x	-28	8
CC(C)CC#Cc1cnc2c(c1)C(=O)N([C@H](C)CO)C[C@@H](C)[C@H](CN(C)C(=O)c1ccc3c(c1)OCO3)O2	-38	-2	74*	9	-3	6
Cc1noc(C)c1S(=O)(=O)N(C)C[C@@H]1OCCCC[C@@H](C)Oc2ccc(NC(=O)c3ccccc3)cc2C(=O)N([C@H](C)CO)C[C@@H]1C	-8	0	2	-7	-25	-2
CC(C)n1cnc2c(NCc3ccccc3)cc(Cc3ccc(F)cc3)cc21	-50	-21*	1	6	9	8
CSc1ccccc1C(=O)OCC(=O)Nc1cccnc1Cl	43*	0	0	-1	-4	-2
O=C(NCCN1CCCCC1)Nc1ccc(Br)cc1	0	-32*	x	-1	2	0
C=C(C)Cn1c(SCCN2CCOCC2)nc2c1c(=O)[nH]c(=O)n2C	x	x	x	-17	x	x
Cc1ccc(NC(C)C(=O)N/N=C/c2ccc([N+](=O)[O-])s2)cc1 (centres undefined)	-2	-22*	16	11	-4	3
Cc1nnc(SCC(=O)Nc2c(Cl)cccc2Cl)[nH]c1=O	-6	8	0	-15	-7	-13
CN(C)CC1CC/C(=C\c2ccc(O)cc2)C1=O (centres undefined)	-9	-31*	0	x	-21	-2
SMILES	INS-1E GSIS act	rRNA inh HTS	E-sel inducer	RAD54 branch	RAD52 anneal inh	MLL AF4-AF9 inh
Cc1ccc(S(=O)(=O)N(C)C[C@@H]2OCCCC[C@@H](C)Oc3ccc(NC(=O)CCC(F)(F)F)cc3C(=O)N([C@@H](C)CO)C[C@H]2C)cc1	-24	0	x	4	-15	1
C[C@H](CO)N1C[C@H](C)[C@@H](CN(C)S(=O)(=O)c2ccccc2)Oc2cc(Br)ccc2S1(=O)=O	-20	-19	2	-1	10	4
COc1ccc2c3c(n(C)c2c1)[C@H](CO)N(C(=O)C1CCCCC1)CC31CCN(C(=O)c2ccncc2)CC1	4	0	0	x	10	3
CN1C(=O)c2cc(NC(=O)c3ccccc3)ccc2OC[C@@H]2O[C@H](CC(=O)NCC3CC3)CC[C@H]21	3	-1	0	-4	-1	-1
COc1ccc(/C=C/C(=O)Oc2ccc(/C=N/NC(=O)c3ccccc3)cc2)cc1OC	129*	x	x	-10	x	x
O=C(Cc1ccccn1)N1CC(=O)N2[C@H](CO)[C@H](c3ccc(C#CC4CCCC4)cc3)[C@H]2C1	-5	-5	0	x	-13	0
Cc1ccc(-n2ncc3c(=O)[nH]c(SC(C)C)nc32)cc1	10	9	128*	-5	-13	u
O=C(C[C@@H]1C=C[C@@H](NC(=O)NC2CCCCC2)[C@H](CO)O1)NCc1ccc(F)cc1	-11	-1	0	7	2	-6
CCOc1ccccc1N1CCN(C(=O)c2ccccc2OCc2c(C)noc2C)CC1	-1	-16*	x	11	1	-2
C[C@@H]1CCCCO[C@H](CN(C)CC2CC2)[C@H](C)CN([C@@H](C)CO)C(=O)c2cc(NC(=O)Nc3ccccc3)ccc2O1	2	2	1	15	57*	15
Cc1c(Cl)cccc1NC(=O)CSc1nnc(C)n1CC1CCCO1 (centres undefined)	-1	3	0	0	-13	-1
Cc1nc([N+](=O)[O-])c(C(=O)OCc2cccc(Br)c2)n1C	-2	-18*	0	0	-4	4
COc1ccc2c3c(n(C)c2c1)[C@@H](CO)NCC31CN(C(=O)c2ccccc2)C1	6	2	0	x	x	-1
COc1cc2c(cc1OC)C(c1ccc3c(c1)Cc1ccccc1-3)OC(=O)C2 (centres undefined)	x	-23*	2	1	-39	4
CC(=O)Nc1nc(CC(C)C)cc(-c2ccccc2)c1C#N	34	-18	0	x	-18	1
C[C@@H]1CN([C@@H](C)CO)C(=O)Cc2cc(NS(=O)(=O)c3cccs3)ccc2O[C@H]1CN(C)Cc1ccc(Cl)c(Cl)c1	-21	-3	-1	-2	51*	6
O=C(Nc1cccc(Cl)c1)N1[C@@H]2CNC[C@H]1C2c1ccc(-c2ccccc2)cc1 (some centres undefined)	-5	-60	0	x	53*	-7
Cc1ccc(C(=O)NCC(=O)Nc2ccncc2)cc1C	6	9	204*	-9	3	-1
Cc1ccc2nc(-c3ccc(NC(=O)COCC(=O)O)cc3)sc2c1	-3	-35*	0	-3	-16	-2

Source: PubChem
